Measurements from different studies.
Each line is one published result; the experiments were not run side by side.
Target: Tyrosine-protein kinase SYK (SYK, Homo sapiens, UniProt P43405)

SMILES | assay | setting | remaining binding
O=C(c1ccc(Nc2nccc(-c3cc4ccccc4s3)n2)cc1)N1CCC(N2CCCC2)CC1 | binding, competition with immobilised ligand | 1 µM | 31%
COc1ccc2c(c1)O[C@H](c1ccc(OC)c(OC)c1)C[C@@H]2NC(=O)C1(c2ccc3c(c2)OC(F)(F)O3)CC1 | cell-free assay, competition with immobilised ligand | 1 µM | 100%
CC1CCCN1c1nccc(-c2cnn3ncccc23)n1 (centres unmarked) | binding | 1 µM | 100%
COc1ncc2cc3ccccc3nc2c1C#N | cell-free assay, competition with immobilised ligand | 5 µM | 98%
Cc1cnn2ncc(-c3ccnc(N(C)C)n3)c2c1 | binding | 1 µM | 100%
Cc1cc(NC(=O)c2cccc(S(F)(F)(F)(F)F)c2)cc(-n2ccn3nc(-c4cccnc4)cc23)c1 | cell-free assay, competition with immobilised ligand | 1 µM | 95.5%
O=C(NCCCN1CCOCC1)c1ccc(Nc2ncc(Cl)c(-c3ccc(Cl)s3)n2)cc1 | binding, competition with immobilised ligand | 1 µM | 34%
CN(CCCC(F)(F)F)c1nccc(-c2cnn3ncccc23)n1 | binding | 1 µM | 76%
COc1cnc(Nc2cccc(S(N)(=O)=O)c2)nc1N1CCN(c2ccccc2)C(=O)C1 | binding, competition with immobilised ligand | 1 µM | 100%
c1cnn2ncc(-c3ccnc(N4CCC45COC5)n3)c2c1 | binding | 1 µM | 99%
O=C(NCC1CCOCC1)c1n[nH]cc1NC(=O)c1c(F)cccc1F | binding, competition with immobilised ligand | 1 µM | 100%
CCc1ccccc1C(=O)Nc1n[nH]c2c(C)c(F)c(C3C(C#N)=C(C)N(C)C(C)=C3C#N)cc12 | cell-free assay, competition with immobilised ligand | 1 µM | 100%
N[C@H]1CCN(c2nccc(-c3cnn4ncccc34)n2)C1 | binding | 1 µM | 81%
COc1cnc(Nc2cccc(S(N)(=O)=O)c2)nc1N1CCN(c2ccccc2)CC1 | binding, competition with immobilised ligand | 1 µM | 86%
CN(C)c1ncnc(-c2ccc3nc(Nc4cc(CN5CCN(C(=O)CC(F)(F)F)CC5)ccn4)[nH]c3c2)c1Cl | cell-free assay, competition with immobilised ligand | 1 µM | 96%
C[C@@H]1CCN(c2nccc(-c3cnn4ncccc34)n2)C1 | binding | 1 µM | 84%
N#CC1(c2ccccn2)CCN(Cc2cc(C(=O)N3CCCC3)c(=O)n3ccccc23)CC1 | cell-free assay, competition with immobilised ligand | 1 µM | 92%
FC(F)(F)Oc1cccc(-c2cnc3ccc(-c4ccncc4)nn23)c1 | binding, competition with immobilised ligand | 5 µM | 64%
O=C(c1ccc(Nc2ncc(Cl)c(-c3cc4ccccc4s3)n2)cc1)N1CCC(N2CCCC2)CC1 | binding, competition with immobilised ligand | 1 µM | 8.6%
CCC(=O)N[C@H]1CC[C@@H](C(=O)N(C)c2ccc(-c3nc4ccccc4o3)cc2)C1 | cell-free assay, competition with immobilised ligand | 1 µM | 100%
